This note sets out measurements from ChEMBL document CHEMBL1125317, “3-Hydroxy-3-methylglutaryl-coenzyme A reductase inhibitors. 9. The synthesis and biological evaluation of novel simvastatin analogs” (J Med Chem, 1992).

Test [1] addresses T1, 3-hydroxy-3-methylglutaryl-coenzyme A reductase (Homo sapiens, UniProt P04035).
T1 sequence (P04035 whole entry): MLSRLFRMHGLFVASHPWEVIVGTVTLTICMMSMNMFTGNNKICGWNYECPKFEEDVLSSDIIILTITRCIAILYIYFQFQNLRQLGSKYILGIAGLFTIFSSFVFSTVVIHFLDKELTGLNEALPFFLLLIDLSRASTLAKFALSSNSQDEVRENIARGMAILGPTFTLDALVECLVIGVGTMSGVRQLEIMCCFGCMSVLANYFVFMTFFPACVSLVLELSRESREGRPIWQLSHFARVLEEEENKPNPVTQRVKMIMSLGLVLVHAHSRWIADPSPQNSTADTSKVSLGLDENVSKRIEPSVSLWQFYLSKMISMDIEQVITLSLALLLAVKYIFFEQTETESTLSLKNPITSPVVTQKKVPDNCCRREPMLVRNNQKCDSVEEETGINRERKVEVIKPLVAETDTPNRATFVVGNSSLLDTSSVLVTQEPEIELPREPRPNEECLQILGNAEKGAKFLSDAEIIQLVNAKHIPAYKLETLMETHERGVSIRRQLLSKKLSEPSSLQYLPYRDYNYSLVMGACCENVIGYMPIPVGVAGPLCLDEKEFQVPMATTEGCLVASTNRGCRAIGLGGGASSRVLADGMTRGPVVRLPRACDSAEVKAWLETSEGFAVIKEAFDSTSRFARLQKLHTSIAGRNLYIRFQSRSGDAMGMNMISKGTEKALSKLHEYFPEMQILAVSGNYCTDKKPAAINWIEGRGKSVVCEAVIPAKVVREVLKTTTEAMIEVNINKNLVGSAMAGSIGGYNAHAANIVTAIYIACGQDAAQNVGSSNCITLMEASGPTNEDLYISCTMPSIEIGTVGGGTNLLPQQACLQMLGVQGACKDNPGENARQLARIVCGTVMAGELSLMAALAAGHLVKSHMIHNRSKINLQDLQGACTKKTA
Briefly: The compound was tested in vitro for inhibitory activity against HMG-CoA reductase.

The test system of a further test is Canis familiaris. As to the kind of experiment: Compound tested […] for % change of plasma cholesterol in cholestyramine-primed dogs after oral administration at 4 mg/kg. The format is functional, Canis lupus familiaris.
Another test has as its system Rattus norvegicus. As to the kind of experiment: […] acute inhibition of [14C]cholesterol synthesis in the rat post peroral administration of the test compound at 0.45 mg/kg. Conditions: route oral. Format: functional. The essentials:
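Rats given a single oral dose of 0.45 mg/kg; [14C]acetate incorporation into cholesterol measured 1 h after dosing as index of acute cholesterol synthesis inhibition.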

SMILES strings stand for the structures. pIC50: −log10 of the molar value.

With `CC[C@H](C)C(=O)O[C@H]1CCC=C2C=C[C@H](C)[C@H](CC[C@@H]3C[C@@H](O)CC(=O)O3)[C@H]21` [MEVASTATIN], the pIC50 (in general, the negative decadic logarithm of the IC50, by convention in mol/L) in test [1] is 7.55.
Take `CCC(C)(C)C(=O)O[C@@H]1C2C(=C[C@H](C)[C@H]1[C@H](C)O)C=C[C@H](C)[C@@H]2CC[C@@H]1C[C@@H](O)CC(=O)O1` (some centres undefined): the Change with Canis familiaris is listed as -32%; with Rattus norvegicus it was -28%.
The corresponding values for `CCC(C)(C)C(=O)O[C@H]1C[C@@H](C)C=C2C=C[C@H](C)[C@H](CC[C@@H]3C[C@@H](O)CC(=O)O3)C21` (some centres undefined) are -60% and -65%.
The corresponding values for `CCC(C)(C)C(=O)O[C@@H]1C2C(=C[C@H](C)[C@H]1[C@@H](O)c1ccccc1)C=C[C@H](C)[C@@H]2CC[C@@H]1C[C@@H](O)CC(=O)O1` (some centres undefined) are -31% and -25%.
Take `CCC(C)(C)C(=O)O[C@@H]1C2C(=C[C@H](C)[C@H]1CO)C=C[C@H](C)[C@@H]2CC[C@@H]1C[C@@H](O)CC(=O)O1` (some centres undefined): the Change with Canis familiaris is reported as 0%; in the test on Rattus norvegicus, -69%. This compound gave a pIC50 in test [1] of 7.97.
Regarding `CC[C@H](C)C(=O)O[C@H]1C[C@@H](C)C=C2C=C[C@H](C)[C@H](CC[C@@H]3C[C@@H](O)CC(=O)O3)C21` (some centres undefined), the Change in the test with Canis familiaris is -42%; in the test on Rattus norvegicus it was -55%.
In the case of `CCC(C)(C)C(=O)O[C@@H]1C2C(=C[C@H](C)[C@@H]1O)C=C[C@H](C)[C@@H]2CC[C@@H]1C[C@@H](O)CC(=O)O1` (some centres undefined), the Change in the test with Canis familiaris is -36%; in the test on Rattus norvegicus it was -45%.
